What all share (format): functional
For test [1], the system named is MOLT-4. The experiment in a line: Growth inhibition of human MOLT4 cells assessed as growth inhibition at 10 uM after 48 hrs by sulforhodamine B assay. Conditions: MOLT-4, 48 h, read-out: GI.
The test system of test [2] is A549. The experiment in a line: Growth inhibition of human A549 cells assessed as growth inhibition at 10 uM after 48 hrs by sulforhodamine B assay. The note with it: A549, 48 h, read-out: GI. Summed up: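 Percent growth inhibition from the single 10^-5 M NCI-60 screen, reported as 100 minus growth percent. Growth percent was measured after 48 h drug exposure at 37 °C, 5% CO2, using TCA fixation, SRB staining and absorbance at 515 nm, against untreated controls and time-zero plates.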

Test [3] concerns CAKI-1. The experiment in a line: Growth inhibition of human CAKI-1 cells assessed as cell growth at 10 '-7 M after 48 hrs by sulforhodamine B assay. Conditions: CAKI-1, 48 h, read-out: Activity. Summed up:
(§1)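 Percent growth at each of the five concentrations of the 48 h continuous-exposure NCI SRB screen. Drug stocks were in DMSO at 400× the top final concentration and diluted in medium with gentamicin. Growth was calculated as [(Ti-Tz)/(C-Tz)]×100 when Ti ≥ Tz, or [(Ti-Tz)/Tz]×100 when Ti < Tz. Tz plates were fixed at drug addition; untreated wells served as control. Absorbance was read at 515 nm.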
In general terms: Sulforhodamine B stains cellular protein and so reports cell mass.

Test [4] concerns U-251. The test is described as follows: Growth inhibition of human U251 cells assessed as growth inhibition at 10 uM after 48 hrs by sulforhodamine B assay. Conditions: U-251, 48 h, read-out: GI.
The subject of test [5] is A498. The experiment in a line: Growth inhibition of human A498 cells assessed as cell growth at 10 '-8 M after 48 hrs by sulforhodamine B assay. Conditions: A498, 48 h, read-out: Activity. Summed up:
as §1

For test [6], the system named is TK-10. The test is described as follows: Growth inhibition of human TK10 cells assessed as cell growth at 10 '-8 M after 48 hrs by sulforhodamine B assay. The note with it: TK-10, 48 h, read-out: Activity.
Test [7] has as its system MDA-MB-435. The experiment in a line: Growth inhibition of human MDA-MB-435 cells assessed as cell growth at 10 '-5 M after 48 hrs by sulforhodamine B assay. The note with it: MDA-MB-435, 48 h, read-out: Activity.
The test system of test [8] is 786-0. The experiment in a line: Growth inhibition of human 786-0 cells assessed as cell growth at 10 '-7 M after 48 hrs by sulforhodamine B assay. Conditions: 786-0, 48 h, read-out: Activity. Summed up: as §1
For test [9], the system named is CAKI-1. The test is described as follows: Growth inhibition of human CAKI-1 cells assessed as cell growth at 10 '-4 M after 48 hrs by sulforhodamine B assay. Conditions: CAKI-1, 48 h, read-out: Activity. Summed up:
as §1

Test [10] relates to SNB-75. The test is described as follows: Growth inhibition of human SNB75 cells assessed as cell growth at 10 '-7 M after 48 hrs by sulforhodamine B assay. Conditions: SNB-75, 48 h, read-out: Activity.
For test [11], the system named is K562. The test is described as follows: Growth inhibition of human K562 cells assessed as cell growth at 10 '-6 M after 48 hrs by sulforhodamine B assay. The note with it: K562, 48 h, read-out: Activity.
Test [12] concerns RPMI-8226. The test is described as follows: Growth inhibition of human RPMI8226 cells assessed as cell growth at 10 '-8 M after 48 hrs by sulforhodamine B assay. Conditions: RPMI-8226, 48 h, read-out: Activity.
The test system of test [13] is TK-10. The test is described as follows: Growth inhibition of human TK10 cells assessed as cell growth at 10 '-6 M after 48 hrs by sulforhodamine B assay. The note with it: TK-10, 48 h, read-out: Activity.
Test [14] concerns MDA-MB-435. The experiment in a line: Growth inhibition of human MDA-MB-435 cells after 48 hrs by sulforhodamine B assay. The note with it: MDA-MB-435, 48 h. Summed up:
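NCI 60-cell-line five-dose screen. Cells were plated at 5,000–40,000/well by doubling time and grown 24 h at 37 °C, 5% CO2. Time-zero plates were TCA-fixed. Drug from DMSO stock was tested at 0.01, 0.1, 1, 10 and 100 µM final for 48 h continuous exposure. Read-out was SRB at 515 nm. GI50 is the concentration giving 50% reduction in net protein increase versus untreated control.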

Test [15] deals with CAKI-1. The test is described as follows: Growth inhibition of human CAKI-1 cells assessed as cell growth at 10 '-8 M after 48 hrs by sulforhodamine B assay. Conditions: CAKI-1, 48 h, read-out: Activity. Summed up: as §1
For test [16], the system named is SF-295. The experiment in a line: Growth inhibition of human SF295 cells assessed as cell growth at 10 uM after 48 hrs by sulforhodamine B assay. Conditions: SF-295, 48 h, read-out: Activity.
For test [17], the system named is UO-31. The test is described as follows: Growth inhibition of human UO31 cells assessed as cell growth at 10 '-7 M after 48 hrs by sulforhodamine B assay. Conditions: UO-31, 48 h, read-out: Activity.
The subject of test [18] is OVCAR-5. The test is described as follows: Growth inhibition of human OVCAR5 cells assessed as cell growth at 10 '-6 M after 48 hrs by sulforhodamine B assay. Conditions: OVCAR-5, 48 h, read-out: Activity.
For test [19], the system named is M14. The test is described as follows: Growth inhibition of human M14 cells assessed as growth inhibition at 10 uM after 48 hrs by sulforhodamine B assay. The note with it: M14, 48 h, read-out: GI.
Test [20] deals with K562. The test is described as follows: Growth inhibition of human K562 cells assessed as cell growth at 10 '-5 M after 48 hrs by sulforhodamine B assay. Conditions: K562, 48 h, read-out: Activity.

A value given as a limit tells only on which side of the number the result lay.

For the molecule `Cc1cc(=O)oc2cc(OCCn3c(C)nn(-c4ccc(Cl)cc4)c3=O)ccc12`, the inhibition of growth at 10 µM in [1] came to 62.4%; in test [2], 69.8%; in test [4], 68.6%; in test [19], 85.3%. The growth at 0.1 µM in test [3] is 92%; in [8], 104%; in test [10] it was 79%; in test [17], 83%. For the same molecule, the growth at 0.01 µM in test [5] was 81%; in test [6], 94%; in [12], 101%; in test [15], 97%. Moreover, the results for the growth at 10 µM in [7], in test [16] and in [20] were -27%, 14% and 23%, respectively. The growth at 100 µM in test [9] stood at 52%. The results for the growth at 1 µM in test [11], in test [13] and in test [18] were 53%, 114% and 89%, respectively. The molecule further came in with a GI50 in test [14] of 2.69 µM. This molecule yielded a TGI in test [14] of 8.37 µM. Also, the CC50 in [14] (read-out: LD50 (the source's name)) was more than 1 µM.

As a reminder, the GI50 is the concentration giving 50% growth inhibition. Low readings indicate more potent growth inhibition, high ones less potent growth inhibition. A word on the TGI: it is the concentration at which net growth stops.

(Values after ChEMBL document CHEMBL2346664, “Synthesis, characterization and in vitro anticancer evaluation of novel 1,2,4-triazolin-3-one derivatives” (2013).)
